# Assay results published in paper PMC8717467 (Chemical biology & drug design, 2020).
# Bridge positions count the residues as written; N and C are the ends. Peptide text beside a SMILES is read from it.
# T1: adhesion between Jurkat cells (CD2 protein) and HFLS-RA cells (CD58 protein) (Homo sapiens, UniProt P19256)
# T1 sequence (P19256 29-250): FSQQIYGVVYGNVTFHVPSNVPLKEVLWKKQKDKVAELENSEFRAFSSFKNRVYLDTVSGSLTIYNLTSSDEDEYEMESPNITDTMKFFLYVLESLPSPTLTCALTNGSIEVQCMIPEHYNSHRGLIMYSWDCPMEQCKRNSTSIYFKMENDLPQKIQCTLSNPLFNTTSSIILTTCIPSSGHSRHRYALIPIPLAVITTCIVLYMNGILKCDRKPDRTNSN
# T1 sequence (P06729 25-351 partner): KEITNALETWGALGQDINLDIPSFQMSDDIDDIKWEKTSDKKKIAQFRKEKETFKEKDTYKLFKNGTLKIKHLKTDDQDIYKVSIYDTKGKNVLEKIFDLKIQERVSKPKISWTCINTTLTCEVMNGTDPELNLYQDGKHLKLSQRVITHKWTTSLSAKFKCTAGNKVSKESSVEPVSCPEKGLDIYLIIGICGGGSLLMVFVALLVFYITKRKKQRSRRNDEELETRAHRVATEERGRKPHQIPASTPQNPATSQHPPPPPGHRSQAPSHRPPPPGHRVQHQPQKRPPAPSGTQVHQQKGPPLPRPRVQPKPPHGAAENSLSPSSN
# T2: adhesion between Jurkat cells (CD2) and OVCAR-3 cells (CD58) (Homo sapiens, UniProt P19256)
# T2 sequence (P19256 29-250): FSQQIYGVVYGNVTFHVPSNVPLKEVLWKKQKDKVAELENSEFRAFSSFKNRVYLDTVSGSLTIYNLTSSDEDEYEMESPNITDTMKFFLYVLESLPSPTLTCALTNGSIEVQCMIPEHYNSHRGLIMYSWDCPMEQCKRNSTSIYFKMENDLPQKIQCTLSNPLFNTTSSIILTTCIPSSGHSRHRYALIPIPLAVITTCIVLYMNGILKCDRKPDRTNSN
# T2 sequence (P06729 25-351 partner): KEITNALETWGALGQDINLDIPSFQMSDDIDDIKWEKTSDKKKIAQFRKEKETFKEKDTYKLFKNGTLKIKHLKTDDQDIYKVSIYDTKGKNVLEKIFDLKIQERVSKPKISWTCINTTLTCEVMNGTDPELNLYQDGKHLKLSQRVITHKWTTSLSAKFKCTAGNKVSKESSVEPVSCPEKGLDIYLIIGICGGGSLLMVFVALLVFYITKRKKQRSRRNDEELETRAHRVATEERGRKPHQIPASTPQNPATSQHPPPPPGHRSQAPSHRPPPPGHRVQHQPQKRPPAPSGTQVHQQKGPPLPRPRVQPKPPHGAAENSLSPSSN
# T3: CD58 adhesion domain (Homo sapiens, UniProt P19256)
# T3 chain: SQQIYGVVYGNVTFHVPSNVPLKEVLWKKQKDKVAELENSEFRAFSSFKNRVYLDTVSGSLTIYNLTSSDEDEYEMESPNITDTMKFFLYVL
# Tests used:
# [1] = tested on: adhesion between CD2 protein-expressing T cells and CD58 protein overexpressing Caco-2 cells; conditions: read-out: IC50 in cell adhesion assay, Jurkat/T cells and epithelial cells such as Caco-2 and OVCAR-3, ref A. Gokhale et al., 2011, 2013, A. S. Gokhale et al., 2015; cited from earlier work
# [2] = tested on: lymph node cells from type II collagen-immunized HLA-DQ8 mice; conditions: ref A. Gokhale et al., 2013; A. S. Gokhale et al., 2015; cited from earlier work
# [3] = target: T1, adhesion between Jurkat cells (CD2 protein) and HFLS-RA cells (CD58 protein); conditions: read-out: IC50, Jurkat cell - HFLS-RA cell adhesion assay
# Thermal stability = type: physicochemical
# Method in brief: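 CD spectra of the peptide in water were recorded from 25 to 85 °C in 5 °C steps, 4 scans per temperature, 185–320 nm. Samples from 25, 55 and 85 °C were checked by mass spectrometry. Separately, peptide was incubated 30 min at 25, 55 or 85 °C, then run on C-18 HPLC and reported as relative peak area from triplicate experiments.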
# [4] = target: T2, adhesion between Jurkat cells (CD2) and OVCAR-3 cells (CD58); conditions: read-out: IC50, Jurkat cell-OVCAR-3 cell adhesion assay
# [5] = Chemical stability in buffers of different pH; type: physicochemical; conditions: pH 1.5, 7.4 and 9.6 buffers, 30 days, HPLC, zero time peak area = 100%
# [6] = tested on: T cell proliferation of lymph node cells from peptide-immunized DQ8 mice; assay: Immunogenicity studies; type: in vivo; conditions: LNC T-cell proliferation 10 days after immunization
# Method in brief: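 HLA-DQ8 mice were immunized with 200 μL of test peptide at 50 μg/mL. Ten days later, lymph nodes were harvested and made into single-cell suspensions. The lymph node cells were challenged in vitro with a range of peptide concentrations to measure T-cell proliferation. ConA (1 μg/mL) served as positive control. Results are stimulation index versus peptide concentration; an index above 2 counted as positive.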
# CD58 adhesion domain = target: T3, CD58 adhesion domain; assay: SPR
molecule,measurement,setting,value
CC[C@H](C)[C@@H]1NC(=O)[C@H](CC(=O)O)NC(=O)[C@H](CC(=O)O)NC(=O)[C@@H]2CCCN2C(=O)[C@H]2CCCN2C(=O)[C@H](CC(=O)O)NC(=O)[C@H](Cc2ccc(O)cc2)NC(=O)[C@H]([C@@H](C)CC)NC(=O)[C@H](CO)NC(=O)[C@H](CCCCN)NC1=O [Peptide 6],IC50,[1],6.9 nM
same,T cell immune response in cells derived from transgenic mice that develop arthritis,[2],suppress the T cell immune response
C[C@@H]1NC(=O)[C@@H]2CSSC[C@H](NC(=O)[C@H](CC(=O)O)NC(=O)[C@H](CC(=O)O)NC(=O)CNC(=O)[C@H](CC(=O)O)NC(=O)[C@H](Cc3ccc(O)cc3)NC1=O)C(=O)N[C@@H](CCCCN)C(=O)N[C@@H](CO)C(=O)N[C@@H](C)C(=O)N1CCC[C@H]1C(=O)N1CCC[C@H]1C(=O)N[C@@H](CO)C(=O)N2 [SFTI-a1] (cyclo(APPSCAYDGDDCKS); disulfide 5-12),IC50,[3],37.2 ± 1.02 nM
same,Thermal stability: change of CD spectra with temperature,"Thermal stability; in water, 25 to 85 °C in 5 °C steps, CD",not significantly changed
same,Thermal stability: change in HPLC peak area,"Thermal stability; incubated at 55 and 85 °C for 30 min, HPLC C-18, triplicate experiments",no significant change in HPLC peak area
same,Thermal stability: mass spectrometric analysis,"Thermal stability; samples incubated at different temperatures (25, 55, 85 °C) in solution",no change in its mass
same,IC50,[4],23.3 ± 4.62 nM
same,Chemical stability: degradation in buffers,[5],not degraded significantly
same,Immunogenicity,[6],not immunogenic
cyclo(CKSAPPSCAYDGDD) (disulfide 1-8; SMILES C[C@@H]1NC(=O)[C@@H]2CSSC[C@H](NC(=O)[C@H](CC(=O)O)NC(=O)[C@H](CC(=O)O)NC(=O)CNC(=O)[C@H](CC(=O)O)NC(=O)[C@H](Cc3ccc(O)cc3)NC1=O)C(=O)N[C@@H](CCCCN)C(=O)N[C@@H](CO)C(=O)N[C@@H](C)C(=O)N1CCC[C@H]1C(=O)N1CCC[C@H]1C(=O)N[C@@H](CO)C(=O)N2) [SFTI-a1],Kd,CD58 adhesion domain,320 nM
